Measurements as given in ChEMBL document CHEMBL1926569, “Novel (E)-1-(4-methyl-2-(alkylamino)thiazol-5-yl)-3-arylprop-2-en-1-ones as potent antimicrobial agents” (2011).
≈ marks a conversion by molar mass, not a printed value.

Assays:
Candida albicans [1] = assay: Antifungal activity against Candida albicans isolated from human incubated for 72 hrs followed by serial sub-cultivation for 72 hrs by serial dilution technique; type: functional
In short: (§1)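 MFC: material from 72 h malt broth microdilution wells was serially sub-cultured into fresh broth plates and incubated a further 72 h at 28 °C. Fungicidal concentration is taken from growth after sub-culture. Duplicate, repeated three times.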

Talaromyces funiculosus [2] = assay: Ratio of bifonazole to compound for Penicillium funiculosum ATCC 36839; type: functional
Candida albicans [3] = assay: Ratio of bifonazole to compound for Candida albicans isolated from human; type: functional
Aspergillus ochraceus [4] = assay: Antifungal activity against Aspergillus ochraceus ATCC 12066 after 72 hrs by serial dilution technique; type: functional; details: ATCC 12066, 72 h
In short: (§2)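 Modified microdilution in 96-well plates. Fungi were kept on malt agar at 4 °C. Spores were washed off in sterile 0.85% saline with 0.1% Tween 80. Compounds were dissolved at 1 mg/ml in 5% DMSO with 0.1% Tween 80 and added to malt broth with inoculum. Plates were shaken at 160 rpm for 72 h at 28 °C. Duplicate, repeated three times.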

Staphylococcus aureus [5] = assay: Antibacterial activity against Staphylococcus aureus ATCC 6538 after 24 hrs by microdilution method; type: functional; details: ATCC 6538, 24 h
In short: (§3)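 Broth microdilution in 96-well plates. Bacterial suspensions were adjusted in sterile saline to 1.0 × 10⁵ CFU/ml, prepared daily and kept at 4 °C. Compound was added to LB broth with 1.0 × 10⁴ CFU per well and shaken at 160 rpm for 24 h at […] (so in the source). MIC is the lowest concentration with no visible growth under a binocular microscope. OD655 was also read. Duplicate, repeated three times.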

Talaromyces funiculosus [6] = assay: Antifungal activity against Penicillium funiculosum ATCC 36839 after 72 hrs by serial dilution technique; type: functional; details: ATCC 36839, 72 h; in short: as §2
Trichoderma viride [7] = assay: Ratio of bifonazole to compound for Trichoderma viride IAM 5061; type: functional
Micrococcus flavus [8] = assay: Antibacterial activity against Micrococcus flavus ATCC 10240 incubated for 24 hrs followed by serial sub-cultivation for 24 hrs by microdilution; type: functional; details: ATCC 10240, 24 h
In short: (§4)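 MBC: after the 24 h LB broth microdilution (1.0 × 10⁴ CFU per well, 160 rpm), wells were serially sub-cultured into fresh broth plates and incubated a further 24 h. MBC is the lowest concentration with no visible growth, taken as 99.5% killing of the original inoculum. Duplicate, repeated three times.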

Listeria monocytogenes [9] = assay: Antibacterial activity against Listeria monocytogenes NCTC 7973 after 24 hrs by microdilution method; type: functional; details: NCTC 7973, 24 h; in short: as §3
Aspergillus ochraceus [10] = assay: Antifungal activity against Aspergillus ochraceus ATCC 12066 incubated for 72 hrs followed by serial sub-cultivation for 72 hrs by serial dilution technique; type: functional; details: ATCC 12066, 72 h; in short: as §1
Aspergillus niger [11] = assay: Ratio of bifonazole to compound for Aspergillus niger ATCC 6275; type: functional
Candida albicans [12] = assay: Antifungal activity against Candida albicans isolated from human after 72 hrs by serial dilution technique; type: functional; in short: as §2
Aspergillus ochraceus [13] = assay: Ratio of ketoconazole to compound for Aspergillus ochraceus ATCC 12066; type: functional
Escherichia coli [14] = assay: Antibacterial activity against Escherichia coli ATCC 35210 after 24 hrs by microdilution method; type: functional; details: ATCC 35210, 24 h; in short: as §3
Candida albicans [15] = assay: Ratio of ketoconazole to compound for Candida albicans isolated from human; type: functional
Aspergillus flavus [16] = assay: Antifungal activity against Aspergillus flavus ATCC 9643 incubated for 72 hrs followed by serial sub-cultivation for 72 hrs by serial dilution technique; type: functional; details: ATCC 9643, 72 h; in short: as §1
Aspergillus ochraceus [17] = assay: Ratio of bifonazole to compound for Aspergillus ochraceus ATCC 12066; type: functional
Pseudomonas aeruginosa [18] = assay: Antibacterial activity against Pseudomonas aeruginosa ATCC 27853 incubated for 24 hrs followed by serial sub-cultivation for 24 hrs by microdilution; type: functional; details: ATCC 27853, 24 h; in short: as §4
Salmonella typhimurium [19] = assay: Antibacterial activity against Salmonella Typhimurium ATCC 13311 after 24 hrs by microdilution method; type: functional, Salmonella enterica subsp. enterica serovar Typhimurium; details: Salmonella enterica, ATCC 13311, 24 h; in short: as §3
Bacillus cereus [20] = assay: Antibacterial activity against clinical isolate of Bacillus cereus after 24 hrs by microdilution method; type: functional; in short: as §3
Penicillium ochrochloron [21] = assay: Ratio of ketoconazole to compound for Penicillium ochrochloron ATCC 9112; type: functional
Trichoderma viride [22] = assay: Antifungal activity against Trichoderma viride IAM 5061 incubated for 72 hrs followed by serial sub-cultivation for 72 hrs by serial dilution technique; type: functional; details: IAM 5061, 72 h; in short: as §1
Pseudomonas aeruginosa [23] = assay: Ratio of ampicillin MIC to compound MIC for Pseudomonas aeruginosa ATCC 27853; type: functional
Penicillium ochrochloron [24] = assay: Antifungal activity against Penicillium ochrochloron ATCC 9112 after 72 hrs by serial dilution technique; type: functional; details: ATCC 9112, 72 h; in short: as §2
Listeria monocytogenes [25] = assay: Antibacterial activity against Listeria monocytogenes NCTC 7973 incubated for 24 hrs followed by serial sub-cultivation for 24 hrs by microdilution; type: functional; details: NCTC 7973, 24 h; in short: as §4
Aspergillus ochraceus [26] = assay: Antifungal activity against Aspergillus ochraceus after 72 hrs by serial dilution technique
Micrococcus flavus [27] = assay: Antibacterial activity against Micrococcus flavus ATCC 10240 after 24 hrs by microdilution method; type: functional; details: ATCC 10240, 24 h; in short: as §3
Pseudomonas aeruginosa [28] = assay: Antibacterial activity against Pseudomonas aeruginosa ATCC 27853 after 24 hrs by microdilution method; type: functional; details: ATCC 27853, 24 h; in short: as §3
Enterococcus faecalis [29] = assay: Antibacterial activity against Enterococcus faecalis isolated from human after 24 hrs by microdilution method; type: functional; in short: as §3
Staphylococcus aureus [30] = assay: Antibacterial activity against Staphylococcus aureus ATCC 6538 incubated for 24 hrs followed by serial sub-cultivation for 24 hrs by microdilution method; type: functional; details: ATCC 6538, 24 h; in short: as §4
Aspergillus niger [31] = assay: Antifungal activity against Aspergillus niger ATCC 6275 incubated for 72 hrs followed by serial sub-cultivation for 72 hrs by serial dilution technique; type: functional; details: ATCC 6275, 72 h; in short: as §1
Talaromyces funiculosus [32] = assay: Antifungal activity against Penicillium funiculosum ATCC 36839 incubated for 72 hrs followed by serial sub-cultivation for 72 hrs by serial dilution technique; type: functional; details: ATCC 36839, 72 h; in short: as §1
Aspergillus niger [33] = assay: Antifungal activity against Aspergillus niger ATCC 6275 after 72 hrs by serial dilution technique; type: functional; details: ATCC 6275, 72 h; in short: as §2
Enterococcus faecalis [34] = assay: Antibacterial activity against Enterococcus faecalis isolated from human incubated for 24 hrs followed by serial sub-cultivation for 24 hrs by microdilution; type: functional; in short: as §4
Penicillium ochrochloron [35] = assay: Ratio of bifonazole to compound for Penicillium ochrochloron ATCC 9112; type: functional
Aspergillus flavus [36] = assay: Antifungal activity against Aspergillus flavus ATCC 9643 after 72 hrs by serial dilution technique; type: functional; details: ATCC 9643, 72 h; in short: as §2
Aspergillus fumigatus [37] = assay: Antifungal activity against Aspergillus fumigatus isolated from human incubated for 72 hrs followed by serial sub-cultivation for 72 hrs by serial dilution technique; type: functional; in short: as §1
Escherichia coli [38] = assay: Antibacterial activity against Escherichia coli ATCC 35210 incubated for 24 hrs followed by serial sub-cultivation for 24 hrs by microdilution; type: functional; details: ATCC 35210, 24 h; in short: as §4
Penicillium ochrochloron [39] = assay: Antifungal activity against Penicillium ochrochloron ATCC 9112 incubated for 72 hrs followed by serial sub-cultivation for 72 hrs by serial dilution technique; type: functional; details: ATCC 9112, 72 h; in short: as §1
Salmonella typhimurium [40] = assay: Antibacterial activity against Salmonella Typhimurium ATCC 13311 incubated for 24 hrs followed by serial sub-cultivation for 24 hrs by microdilution; type: functional, Salmonella enterica subsp. enterica serovar Typhimurium; details: Salmonella enterica, ATCC 13311, 24 h; in short: as §4
Trichoderma viride [41] = assay: Antifungal activity against Trichoderma viride IAM 5061 after 72 hrs by serial dilution technique; type: functional; details: IAM 5061, 72 h; in short: as §2
Bacillus cereus [42] = assay: Antibacterial activity against clinical isolate of Bacillus cereus incubated for 24 hrs followed by serial sub-cultivation for 24 hrs by microdilution; type: functional; in short: as §4
Aspergillus fumigatus [43] = assay: Ratio of ketoconazole to compound for Aspergillus fumigatus isolated from human; type: functional

CNc1nc(C)c(C(=O)/C=C/c2cccc(Br)c2)s1
MFC (Candida albicans [1]): 59.3 µM (≈ 20 µg/mL) | Ratio (Talaromyces funiculosus [2]): 10 | Ratio (Candida albicans [3]): 10 | MIC (Aspergillus ochraceus [4]): 29.7 µM (≈ 10 µg/mL) | MIC (Staphylococcus aureus [5]): 59.3 µM (≈ 20 µg/mL) | MIC (Talaromyces funiculosus [6]): 29.7 µM (≈ 10 µg/mL) | Ratio (Trichoderma viride [7]): 10 | MBC (Micrococcus flavus [8]): 59.3 µM (≈ 20 µg/mL) | MIC (Listeria monocytogenes [9]): 89 µM (≈ 30 µg/mL) | MFC (Aspergillus ochraceus [10]): 59.3 µM (≈ 20 µg/mL) | Ratio (Aspergillus niger [11]): 10 | MIC (Candida albicans [12]): 44.5 µM (≈ 15 µg/mL) | Ratio (Aspergillus ochraceus [13]): 10 | MIC (Escherichia coli [14]): 74.2 µM (≈ 25 µg/mL) | Ratio (Candida albicans [15]): 10 | MFC (Aspergillus flavus [16]): 74.2 µM (≈ 25 µg/mL) | Ratio (Aspergillus ochraceus [17]): 10 | MBC (Pseudomonas aeruginosa [18]): 74.2 µM (≈ 25 µg/mL) | MIC (Salmonella typhimurium [19]): 59.3 µM (≈ 20 µg/mL) | MIC (Bacillus cereus [20]): 99.3 µM (≈ 33.5 µg/mL) | Ratio (Penicillium ochrochloron [21]): 10 | MFC (Trichoderma viride [22]): 59.3 µM (≈ 20 µg/mL) | Ratio (Pseudomonas aeruginosa [23]): 10 | MIC (Penicillium ochrochloron [24]): 29.7 µM (≈ 10 µg/mL) | MBC (Listeria monocytogenes [25]): 89 µM (≈ 30 µg/mL) | MIC (Aspergillus ochraceus [26]): 29.7 µM (≈ 10 µg/mL) | MIC (Micrococcus flavus [27]): 14.8 µM (≈ 4.99 µg/mL) | MIC (Pseudomonas aeruginosa [28]): 74.2 µM (≈ 25 µg/mL) | MIC (Enterococcus faecalis [29]): 74.2 µM (≈ 25 µg/mL) | MBC (Staphylococcus aureus [30]): 74.2 µM (≈ 25 µg/mL) | MFC (Aspergillus niger [31]): 59.3 µM (≈ 20 µg/mL) | MFC (Talaromyces funiculosus [32]): 59.3 µM (≈ 20 µg/mL) | MIC (Aspergillus niger [33]): 44.5 µM (≈ 15 µg/mL) | MBC (Enterococcus faecalis [34]): 74.2 µM (≈ 25 µg/mL) | Ratio (Penicillium ochrochloron [35]): 10 | MIC (Aspergillus flavus [36]): 29.7 µM (≈ 10 µg/mL) | MFC (Aspergillus fumigatus [37]): 59.3 µM (≈ 20 µg/mL) | MBC (Escherichia coli [38]): 74.2 µM (≈ 25 µg/mL) | MFC (Penicillium ochrochloron [39]): 59.3 µM (≈ 20 µg/mL) | MBC (Salmonella typhimurium [40]): 74.2 µM (≈ 25 µg/mL) | MIC (Trichoderma viride [41]): 29.7 µM (≈ 10 µg/mL) | MBC (Bacillus cereus [42]): 74.2 µM (≈ 25 µg/mL) | Ratio (Aspergillus fumigatus [43]): 10
